Data on five compounds can be found in ChEMBL document CHEMBL4004810, “Pharmacokinetics of the Individual Major Components of Polymyxin B and Colistin in Rats” (J Nat Prod, 2017).

A short description of data set [1]: Clearance in Sprague-Dawley rat at 4 mg/kg, iv administered as single bolus cassette dose by UPLC-MS/MS analysis. Type of data set: ADME, organism-based. The note with it: in vivo.
Data set [2] in a line: Protein binding in rat plasma up to 10 ug/ml after 2 hrs by LC-MS/MS based ultrafiltration method. The note with it: read-out: PPB (converted).
Data set [3] in a line: Elimination half life in Sprague-Dawley rat at 0.8 mg/kg, iv administered as single bolus dose by LC-MS/MS analysis. Type of data set: ADME, organism-based. As to conditions: in vivo, read-out: beta t1/2. A digest of the protocol:
(§1)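 Jugular vein (dosing) and carotid artery (sampling) cannulated rats, recovered one day; 4 groups, n = 4, each given a 0.8 mg/kg iv bolus of one component. Blood sampled predose and at 10–360 min; urine collected in chilled metabolic cages over 0–6 h and 6–24 h. Plasma and urine quantified by LC-MS/MS (calibration 0.1–8.0 mg/L); parameters by noncompartmental analysis.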

Data set [4] is described as follows: Total clearance in Sprague-Dawley rat at 1 mg/kg, iv administered as bolus dose by HPLC analysis. Type of data set: ADME, organism-based. The note with it: in vivo.
Data set [5] is described as follows: AUC (0 to infinity) in Sprague-Dawley rat at 0.8 mg/kg, iv administered as single bolus dose by LC-MS/MS analysis. Also on record: dose 0.8 mg/kg, route intravenous, time infinity. Type of data set: ADME, organism-based. As to conditions: in vivo. A digest of the protocol: as §1
Data set [6] is described as follows: Protein binding in Sprague-Dawley rat plasma at 5 mg/L after 30 mins by ultracentrifugation based LC-MS/MS method. Format: ADME, cell-free. As to conditions: read-out: PPB (converted). In a few lines: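 Drug-free rat plasma spiked with 5 mg/L component in triplicate, incubated 30 min at 37 °C, then ultracentrifuged 215000g for 4 h at 37 °C. Two replicates sampled protein-free supernatant, one sampled total resuspension; both measured by LC-MS/MS. % bound = (total − supernatant)/total × 100.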

Data set [7] is described as follows: Drug recovery in Sprague-Dawley rat urine at 0.8 mg/kg, iv administered as single bolus dose by LC-MS/MS analysis. Type of data set: ADME, organism-based. The note with it: read-out: Drug recovery. A digest of the protocol: as §1
Data set [8] can be described thus: Volume of distribution in Sprague-Dawley rat at 0.8 mg/kg, iv administered as single bolus dose by LC-MS/MS analysis. Format: ADME, organism-based. As to conditions: in vivo. In a few lines:
as §1

Data set [9] in a line: Total clearance in Sprague-Dawley rat at 0.8 mg/kg, iv administered as single bolus dose by LC-MS/MS analysis. Type of data set: ADME, organism-based. The note with it: in vivo. In a few lines:
as §1

Data set [10] can be described thus: Plasma concentration in Sprague-Dawley rat at 0.8 mg/kg, iv administered as single bolus dose after 360 mins by LC-MS/MS analysis. Format: ADME, organism-based. In a few lines:
as §1

Positions of bridges follow the written chain, without caps; N, C: chain ends. Non-standard residues stand in square brackets, D forms with d. Residues, ends and D or L forms follow the SMILES beside them. *: point of attachment. Heptanoyl(6-Me) = CC(C)CCCCC(=O)*; X1 = CC[C@@H](C)CCCCC(=O)*; X2 = CC[C@H](C)CCCCC(=O)*; Octanoyl = CCCCCCCC(=O)*; Dab = NCC[C@H](N)C(=O)O

By clearance is commonly meant a measure of how efficiently the substance is removed, as volume per time. Low readings indicate inefficient removal, high ones efficient removal. `CCCCCCCC(=O)N[C@@H](CCN)C(=O)N[C@H](C(=O)N[C@@H](CCN)C(=O)N[C@H]1CCNC(=O)[C@H]([C@@H](C)O)NC(=O)[C@H](CCN)NC(=O)[C@H](CCN)NC(=O)[C@H](CC(C)C)NC(=O)[C@@H](Cc2ccccc2)NC(=O)[C@H](CCN)NC1=O)[C@@H](C)O` (Octanoyl-[Dab]T[Dab][Dab][Dab][dF]L[Dab][Dab]T; lactam 4-C) returned a clearance in data set [1] of 1.69 mL/min/kg. For the same compound, in [2], the fraction unbound at 2 h is 0.08.
What is called AUC(0-inf) is total exposure, with the tail of the curve extrapolated. Read a high AUC(0-inf) as high exposure. As usually defined, the Vd is a proportionality between amount in the body and measured concentration, not a real space. A high value points to wide distribution into tissue. Regarding `CC[C@H](C)CCCCC(=O)N[C@@H](CCN)C(=O)N[C@H](C(=O)N[C@@H](CCN)C(=O)N[C@H]1CCNC(=O)[C@H]([C@@H](C)O)NC(=O)[C@H](CCN)NC(=O)[C@H](CCN)NC(=O)[C@H](CC(C)C)NC(=O)[C@@H](CC(C)C)NC(=O)[C@H](CCN)NC1=O)[C@@H](C)O` (X2-[Dab]T[Dab][Dab][Dab][dL]L[Dab][Dab]T; lactam 4-C), the half-life in [3] came out at 1.37 h. For the same compound, the results for the clearance in data set [4] and in data set [9] were 5.1 mL/min/kg and 2.75 mL/min/kg, respectively. The AUC(0-inf) in data set [5] was 5020 ng·h/mL. The fraction unbound at 0.5 h, 5 mg/L in data set [6] was 0.434. In data set [7], the dose excreted is 0.14%. The compound also displayed a Vd in [8] of 0.27 L/kg.
Turning to `CC[C@@H](C)CCCCC(=O)N[C@@H](CCN)C(=O)N[C@H](C(=O)N[C@@H](CCN)C(=O)N[C@H]1CCNC(=O)[C@H]([C@@H](C)O)NC(=O)[C@H](CCN)NC(=O)[C@H](CCN)NC(=O)[C@H](CC(C)C)NC(=O)[C@@H](Cc2ccccc2)NC(=O)[C@H](CCN)NC1=O)[C@@H](C)O` (X1-[Dab]T[Dab][Dab][Dab][dF]L[Dab][Dab]T; lactam 4-C), the half-life in data set [3] was found to be 1.32 h. In data set [10], this compound came in with a concentration at 6 h of 200 ng/mL. In [5], this compound gave an AUC(0-inf) of 6080 ng·h/mL. For the same compound, the fraction unbound at 0.5 h, 5 mg/L in data set [6] was 0.177. In addition, the dose excreted in [7] amounted to 0.13%. For the same compound, the clearance was 1.65 mL/min/kg in data set [1] and 2.39 mL/min/kg in [9]. The same compound showed a Vd in [8] of 0.21 L/kg. In data set [2], the fraction unbound at 2 h was 0.08.
Regarding `CC(C)CCCCC(=O)N[C@@H](CCN)C(=O)N[C@H](C(=O)N[C@@H](CCN)C(=O)N[C@H]1CCNC(=O)[C@H]([C@@H](C)O)NC(=O)[C@H](CCN)NC(=O)[C@H](CCN)NC(=O)[C@H](CC(C)C)NC(=O)[C@@H](Cc2ccccc2)NC(=O)[C@H](CCN)NC1=O)[C@@H](C)O` [POLYMYXIN B2] ({Heptanoyl(6-Me)}-[Dab]T[Dab][Dab][Dab][dF]L[Dab][Dab]T; lactam 4-C), the half-life in data set [3] was determined as 1.58 h. In [10], this compound gave a concentration at 6 h of 200 ng/mL. In data set [5], this compound gave an AUC(0-inf) of 6930 ng·h/mL. The fraction unbound at 0.5 h, 5 mg/L in data set [6] was 0.316. The dose excreted in [7] was 0.09%. The clearance in data set [1] was determined as 1.69 mL/min/kg; in data set [9] it was 1.96 mL/min/kg. For the same compound, the Vd in data set [8] was found to be 0.23 L/kg. Besides, the fraction unbound at 2 h in data set [2] was 0.08.
Regarding `CC(C)CCCCC(=O)N[C@@H](CCN)C(=O)N[C@H](C(=O)N[C@@H](CCN)C(=O)N[C@H]1CCNC(=O)[C@H]([C@@H](C)O)NC(=O)[C@H](CCN)NC(=O)[C@H](CCN)NC(=O)[C@H](CC(C)C)NC(=O)[C@@H](CC(C)C)NC(=O)[C@H](CCN)NC1=O)[C@@H](C)O` [COLISTIN B] ({Heptanoyl(6-Me)}-[Dab]T[Dab][Dab][Dab][dL]L[Dab][Dab]T; lactam 4-C), the half-life in data set [3] amounted to 1.52 h. Also, the clearance worked out at 5.3 mL/min/kg in data set [4] and 3.05 mL/min/kg in [9]. The AUC(0-inf) in data set [5] was 4600 ng·h/mL. Also, in data set [6], the fraction unbound at 0.5 h, 5 mg/L is 0.583. For the same compound, the dose excreted in data set [7] was found to be 0.24%. The Vd in [8] came out at 0.37 L/kg.
